Source: PMC10233671 (ACS Omega, 2023)
In brackets after ≈: the same amount, converted by molar mass.

How the values were obtained:
[1] = molecular target: Msmeg CIII2CIV2 (Mycolicibacterium smegmatis, UniProt A0R052+I7GD61); experiment: Oxygen consumption assay with purified CIII2CIV2; format: biochemical, Mycobacterium smegmatis
[2] = tested on: viable mycobacteria in the sputum; conditions: phase 2a multiple-dose trial; cited from earlier work
[3] = molecular target: bovine mitochondrial cytochrome bc1 (complex III) (Bos taurus, UniProt P00157); experiment: Oxygen consumption assay with bovine heart sub-mitochondrial particles; format: biochemical
[4] = tested on: Mtb H37Rv; conditions: reported value; cited from earlier work
[5] = cited from earlier work
[6] = molecular target: T1, mitochondrial CIII2 (cytochrome bc1) (Candida albicans, UniProt P0C8L0); experiment: C. albicans complex III activity assay; format: biochemical; conditions: 10 and 1 μM
T1 sequence (P0C8L0 1-387): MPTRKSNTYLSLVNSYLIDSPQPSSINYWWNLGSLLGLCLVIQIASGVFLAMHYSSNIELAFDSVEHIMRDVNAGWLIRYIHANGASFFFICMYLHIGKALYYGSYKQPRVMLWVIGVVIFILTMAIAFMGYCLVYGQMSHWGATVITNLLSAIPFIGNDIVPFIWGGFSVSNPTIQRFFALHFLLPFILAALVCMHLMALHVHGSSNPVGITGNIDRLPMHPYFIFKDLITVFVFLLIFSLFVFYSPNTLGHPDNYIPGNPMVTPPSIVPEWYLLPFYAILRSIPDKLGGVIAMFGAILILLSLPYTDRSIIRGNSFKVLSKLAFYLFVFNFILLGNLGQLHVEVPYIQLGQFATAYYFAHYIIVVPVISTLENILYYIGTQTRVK

[7] = molecular target: mitochondrial complex I (Bos taurus, UniProt P03887+P17694+P42026); experiment: Bos taurus complex I activity assay; format: biochemical; conditions: 10 μM, SMPs
Sequence of mitochondrial complex I (P03887 whole entry): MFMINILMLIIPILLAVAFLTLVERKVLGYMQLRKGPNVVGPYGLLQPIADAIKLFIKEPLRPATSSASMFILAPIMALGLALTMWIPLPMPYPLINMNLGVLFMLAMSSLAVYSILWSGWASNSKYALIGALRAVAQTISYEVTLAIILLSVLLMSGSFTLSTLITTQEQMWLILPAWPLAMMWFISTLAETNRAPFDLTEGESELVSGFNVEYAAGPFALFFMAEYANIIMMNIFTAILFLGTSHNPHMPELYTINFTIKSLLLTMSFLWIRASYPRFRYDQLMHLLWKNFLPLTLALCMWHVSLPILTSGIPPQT
Sequence of mitochondrial complex I (P42026 38-216): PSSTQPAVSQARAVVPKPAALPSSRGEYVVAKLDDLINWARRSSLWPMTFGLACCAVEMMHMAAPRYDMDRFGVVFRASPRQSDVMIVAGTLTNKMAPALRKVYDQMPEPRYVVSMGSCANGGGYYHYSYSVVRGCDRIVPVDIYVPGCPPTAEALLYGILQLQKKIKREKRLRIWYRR
Sequence of mitochondrial complex I (P17694 34-463): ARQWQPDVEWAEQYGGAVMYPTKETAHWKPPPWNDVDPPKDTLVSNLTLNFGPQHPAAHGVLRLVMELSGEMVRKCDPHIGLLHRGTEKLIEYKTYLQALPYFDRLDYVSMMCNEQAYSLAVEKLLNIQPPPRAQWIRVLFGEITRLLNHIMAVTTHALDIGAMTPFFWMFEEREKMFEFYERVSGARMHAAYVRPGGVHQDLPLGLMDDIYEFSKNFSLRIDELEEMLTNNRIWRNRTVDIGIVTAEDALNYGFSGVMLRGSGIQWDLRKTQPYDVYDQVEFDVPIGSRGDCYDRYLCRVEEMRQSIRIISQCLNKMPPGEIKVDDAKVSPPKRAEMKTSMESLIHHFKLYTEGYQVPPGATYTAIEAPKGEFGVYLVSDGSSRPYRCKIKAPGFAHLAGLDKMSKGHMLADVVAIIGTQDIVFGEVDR
Summary of the method: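 Complex I from bovine heart sub-mitochondrial particles, prepared at 4 °C from isolated mitochondria and cleared at 16,000g. In a 96-well plate, SMPs were mixed with 10 μM test compound or positive control (rotenone, antimycin A or KCN). The reaction was started by injecting 200 μM NADH. NADH oxidation was followed at 340 nm for 8 min.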

SMILES: CCc1nc2ccc(Cl)cn2c1C(=O)NCc1ccc(N2CCC(c3ccc(OC(F)(F)F)cc3)CC2)cc1 [Compound Q203]
- IC50 [1]: 0.099 ± 0.032 µM
- early bactericidal activity [2]: dose-dependent reduction in the load of viable mycobacteria in the sputum
- activity against bovine mitochondrial cytochrome bc1 [3]: did not show activity
- inhibition in SMPs ([3]; 1 μM): no inhibition was detected
- inhibition in SMPs ([3]; 10 μM): some inhibition
- inhibition at 10 µM ([3]; read-out: inhibition of complex III in SMPs): 80%
- MIC50 [4]: 2.7 nM (≈ 1.5 ng/mL)
- half-life [5]: 13.38 ± 9.4704 days
- inhibition of purified C. albicans CIII2 [6]: No inhibition was observed
- inhibition of / binding to mitochondrial complex I [7]: do not inhibit
